Columns and labels:
[1] = test system: Pseudomonas aeruginosa PAO1; assay: Inhibition of Pseudomonas aeruginosa PAO1 LasB using ECR as substrate assessed as reduction in elastin hydrolysis at 50 uM incubated for 16 hrs by congo-red dye based spectrophotometry relative to control
Method in brief: (§1)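 The enzyme source was LasB secreted into P. aeruginosa culture supernatant, with elastin congo-red as substrate. Elastin degradation releases congo-red dye into the supernatant, which is quantified spectrophotometrically.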

[2] = biological target: T1, Angiotensin-converting enzyme (Oryctolagus cuniculus, UniProt P12822); assay: Inhibition of rabbit ACE using Abz-FRK(DNP)-P as substrate measured for every 30 sec for 5 mins by UV-fluorescence based assay
T1 sequence (P12822 whole entry): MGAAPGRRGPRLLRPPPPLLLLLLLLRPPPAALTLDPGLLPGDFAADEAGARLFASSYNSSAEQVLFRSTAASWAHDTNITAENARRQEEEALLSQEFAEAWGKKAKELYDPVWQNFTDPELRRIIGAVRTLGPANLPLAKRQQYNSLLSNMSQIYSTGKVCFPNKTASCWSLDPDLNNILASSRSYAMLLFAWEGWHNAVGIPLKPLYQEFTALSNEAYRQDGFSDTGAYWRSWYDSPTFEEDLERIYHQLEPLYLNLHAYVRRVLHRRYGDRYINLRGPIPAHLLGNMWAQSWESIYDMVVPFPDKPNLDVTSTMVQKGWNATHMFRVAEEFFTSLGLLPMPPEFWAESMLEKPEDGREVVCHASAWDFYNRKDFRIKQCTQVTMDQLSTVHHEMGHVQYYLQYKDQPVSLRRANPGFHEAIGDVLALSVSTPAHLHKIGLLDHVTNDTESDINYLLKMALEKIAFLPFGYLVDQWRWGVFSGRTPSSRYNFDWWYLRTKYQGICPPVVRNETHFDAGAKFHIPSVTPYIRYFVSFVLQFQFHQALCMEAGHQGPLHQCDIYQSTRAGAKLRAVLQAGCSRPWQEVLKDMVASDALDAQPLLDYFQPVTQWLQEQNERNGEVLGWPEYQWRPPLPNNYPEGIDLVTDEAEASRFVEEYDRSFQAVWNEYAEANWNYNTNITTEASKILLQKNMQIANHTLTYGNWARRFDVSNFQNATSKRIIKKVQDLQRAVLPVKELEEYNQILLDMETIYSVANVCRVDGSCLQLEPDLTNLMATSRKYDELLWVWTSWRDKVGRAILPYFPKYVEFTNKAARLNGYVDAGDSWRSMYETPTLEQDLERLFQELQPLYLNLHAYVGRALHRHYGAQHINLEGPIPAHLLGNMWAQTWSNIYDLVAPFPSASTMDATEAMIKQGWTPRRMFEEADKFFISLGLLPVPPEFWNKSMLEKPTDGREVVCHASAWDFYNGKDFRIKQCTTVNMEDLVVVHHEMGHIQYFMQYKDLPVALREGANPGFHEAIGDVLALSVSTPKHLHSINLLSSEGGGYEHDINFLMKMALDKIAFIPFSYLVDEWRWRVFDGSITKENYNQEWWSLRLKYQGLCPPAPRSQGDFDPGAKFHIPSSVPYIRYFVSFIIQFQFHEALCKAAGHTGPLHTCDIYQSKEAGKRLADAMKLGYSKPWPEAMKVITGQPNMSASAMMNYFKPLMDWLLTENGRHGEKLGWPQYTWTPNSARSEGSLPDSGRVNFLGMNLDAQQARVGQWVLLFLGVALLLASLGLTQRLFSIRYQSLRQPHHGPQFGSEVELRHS

[3] = test system: Pseudomonas aeruginosa PAO1; assay: Inhibition of Pseudomonas aeruginosa PAO1 LasB using ECR as substrate assessed as reduction in elastin hydrolysis at 25 uM incubated for 16 hrs by congo-red dye based spectrophotometry relative to control; method in brief: as §1
[4] = Inhibition of Pseudomonas aeruginosa LasB using Abz-Ala-Gly-Leu-Ala-p-Nitro-Benzyl-Amide as substrate measured for every 60 sec for 30 mins by UV-fluorescence based assay
Method in brief: (§2)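 Purified LasB enzyme in a fluorometric inhibition assay adapted from a published method. Compounds were screened at a single concentration of 30 μM (follow-ups in duplicate), and selected compounds were retested over 0.4–200 μM in dose–response. A modified version added 0.01% Triton X-100 to the assay buffer.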

Interstitial collagenase = biological target: T2, Interstitial collagenase (Homo sapiens, UniProt P03956); assay: Inhibition of human MMP1
T2 sequence (P03956 whole entry): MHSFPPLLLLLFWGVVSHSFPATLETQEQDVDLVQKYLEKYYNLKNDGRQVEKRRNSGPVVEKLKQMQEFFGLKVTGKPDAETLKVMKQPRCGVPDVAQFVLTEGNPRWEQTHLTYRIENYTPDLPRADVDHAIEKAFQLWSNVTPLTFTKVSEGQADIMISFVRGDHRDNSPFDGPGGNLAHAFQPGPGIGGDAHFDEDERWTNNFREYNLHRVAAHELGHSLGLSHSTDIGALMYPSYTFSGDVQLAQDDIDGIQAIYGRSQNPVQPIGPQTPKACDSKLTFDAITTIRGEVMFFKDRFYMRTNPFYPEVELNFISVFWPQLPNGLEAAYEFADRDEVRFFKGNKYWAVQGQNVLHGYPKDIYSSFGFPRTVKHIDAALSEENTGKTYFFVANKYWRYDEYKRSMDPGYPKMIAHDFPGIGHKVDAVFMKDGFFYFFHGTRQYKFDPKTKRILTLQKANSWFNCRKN

[5] = biological target: 72 kDa type IV collagenase (Homo sapiens, UniProt P08253); assay: Inhibition of human MMP2
Chain of 72 kDa type IV collagenase (P08253 whole entry): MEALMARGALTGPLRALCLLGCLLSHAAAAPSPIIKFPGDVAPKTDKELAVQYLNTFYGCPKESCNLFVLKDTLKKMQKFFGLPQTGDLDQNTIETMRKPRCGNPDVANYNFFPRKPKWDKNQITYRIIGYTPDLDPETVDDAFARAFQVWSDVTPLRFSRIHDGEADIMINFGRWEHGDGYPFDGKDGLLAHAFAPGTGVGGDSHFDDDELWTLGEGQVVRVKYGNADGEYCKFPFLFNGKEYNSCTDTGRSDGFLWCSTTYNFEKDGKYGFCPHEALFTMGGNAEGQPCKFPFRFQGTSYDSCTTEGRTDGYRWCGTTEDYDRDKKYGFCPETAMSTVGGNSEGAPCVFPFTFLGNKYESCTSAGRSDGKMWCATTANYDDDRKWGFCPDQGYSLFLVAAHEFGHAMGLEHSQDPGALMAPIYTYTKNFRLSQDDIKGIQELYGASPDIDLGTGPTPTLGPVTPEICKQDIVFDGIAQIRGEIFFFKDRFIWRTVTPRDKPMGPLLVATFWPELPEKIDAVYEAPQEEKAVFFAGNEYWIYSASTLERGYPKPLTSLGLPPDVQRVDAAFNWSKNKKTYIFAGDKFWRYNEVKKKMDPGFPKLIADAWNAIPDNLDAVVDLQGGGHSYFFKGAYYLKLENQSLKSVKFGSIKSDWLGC

[6] = test system: ACE (off-target) relative to Pseudomonas aeruginosa PAO1 LasB; assay: Selectivity index, ratio of Ki for rabbit ACE to Ki for Pseudomonas aeruginosa PAO1 LasB; type: toxicity; conditions: read-out: Ratio Ki
Collagenase 3 = Collagenase 3 (Homo sapiens, UniProt P45452); assay: Inhibition of human MMP13
[7] = Inhibition of Pseudomonas aeruginosa LasB using Abz-Ala-Gly-Leu-Ala-p-Nitro-Benzyl-Amide as substrate by micro-titer based fluorimetric assay; method in brief: as §2

inhibition [1]	Ki [2]	inhibition [3]	Ki [4]	IC50 (Interstitial collagenase)	IC50 [5]	IC50 (Collagenase 3)	Ki [7]	Structure (SMILES)	selectivity ratio [6]
49%	> 57 µM	35%	1.08 µM	–	–	–	–	O=C(O)CC1(C(=O)NCc2cc3ccccc3[nH]2)Cc2ccccc2C1	–
–	> 57 µM	–	18.1 µM	–	–	–	–	Cc1cc(Br)ccc1C(=O)NC1=NC(=O)CN1	–
25%	> 57 µM	18%	4.34 µM	–	–	–	–	O=C(O)CC1(C(=O)NCCc2cc3ccccc3[nH]2)Cc2ccccc2C1	–
63%	> 57 µM	–	0.61 µM	–	–	–	–	O=C(O)CC1(C(=O)NCc2ccc3ccccc3n2)Cc2ccccc2C1	–
65%	> 57 µM	55%	0.61 µM	–	–	–	–	O=C(O)CC1(C(=O)NCc2nccs2)Cc2ccccc2C1	–
7%	–	–	76.2 µM	–	–	–	–	O=C(CC1(C(=O)O)Cc2ccccc2C1)NCc1ccc2ccccc2n1	–
21%	> 57 µM	11%	10.5 µM	–	–	–	–	O=C(O)CC1(C(=O)NCCc2nc3ccccc3s2)Cc2ccccc2C1	–
54%	> 57 µM	43%	1.75 µM	–	–	–	–	O=C(O)CC1(C(=O)NCc2ccccc2)Cc2ccccc2C1	–
35%	> 57 µM	23%	3.54 µM	–	–	–	–	O=C(O)CC1(C(=O)NCc2c[nH]c3ccccc23)Cc2ccccc2C1	–
32%	18 µM	21%	12.5 µM	–	–	–	–	Cn1c(CNC(=O)C2(CC(=O)O)Cc3ccccc3C2)nc2ccccc21	–
–	> 57 µM	–	6.87 µM	–	–	–	–	Cc1ccccc1OCC(=O)N(CCC(=O)O)Cc1cccc(F)c1F	–
20%	> 57 µM	11%	21.5 µM	–	–	–	–	O=C(O)CC1(C(=O)NCc2nc3ccccc3[nH]2)Cc2ccccc2C1	–
18%	> 57 µM	11%	13.6 µM	–	–	–	–	O=C(O)CC1(C(=O)NCCc2nc3ccccc3[nH]2)Cc2ccccc2C1	–
79%	> 57 µM	69%	0.16 µM	> 10 µM	> 10 µM	> 10 µM	–	O=C(O)CC1(C(=O)NCc2nc3ccccc3s2)Cc2ccccc2C1	> 356
–	–	–	–	–	–	–	0.041 µM	NC(=O)[C@H](Cc1ccc(O)cc1)NC(=O)[C@H](Cc1ccccc1)NC(=O)CS	–
2%	> 57 µM	–	> 92 µM	–	–	–	–	Cc1ccc2oc(CNC(=O)CC3(C(=O)O)Cc4ccccc4C3)cc2c1	–
60%	> 57 µM	51%	0.69 µM	–	–	–	–	Cn1c(CNC(=O)C2(CC(=O)O)Cc3ccccc3C2)cc2ccccc21	–
25%	> 57 µM	16%	5.66 µM	–	–	–	–	O=C(O)CC1(C(=O)NCCc2cc3ccccc3o2)Cc2ccccc2C1	–
47%	> 57 µM	37%	3.21 µM	–	–	–	–	C[C@H](NC(=O)C1(CC(=O)O)Cc2ccccc2C1)c1cc2ccccc2o1	–
76%	> 57 µM	68%	0.12 µM	> 10 µM	> 10 µM	> 10 µM	–	O=C(O)CC1(C(=O)NCc2nc(-c3ccccc3)cs2)Cc2ccccc2C1	> 356
54%	> 57 µM	42%	1.19 µM	–	–	–	–	O=C(O)CC1(C(=O)NCc2ncc(-c3ccccc3)s2)Cc2ccccc2C1	–
44%	> 57 µM	33%	2.27 µM	–	–	–	–	C[C@@H](NC(=O)C1(CC(=O)O)Cc2ccccc2C1)c1cc2ccccc2o1	–
8%	> 57 µM	–	> 92 µM	–	–	–	–	Cn1cc(CNC(=O)CC2(C(=O)O)Cc3ccccc3C2)cn1	–
57%	> 57 µM	47%	0.62 µM	–	–	–	–	O=C(O)CC1(C(=O)NCc2cc3ccccc3s2)Cc2ccccc2C1	–
54%	> 57 µM	45%	1.4 µM	–	–	–	–	O=C(O)CC1(C(=O)NCc2cc3ccccc3o2)Cc2ccccc2C1	–
22%	> 57 µM	–	14.8 µM	–	–	–	–	CC(NC(=O)CC1(C(=O)O)Cc2ccccc2C1)c1cc2ccccc2o1 (racemic)	–
42%	> 57 µM	–	4.04 µM	–	–	–	–	Cn1cc(CNC(=O)C2(CC(=O)O)Cc3ccccc3C2)cn1	–
28%	40.6 µM	18%	4.85 µM	–	–	–	–	O=C(O)CC1(C(=O)NCCc2cc3ccccc3s2)Cc2ccccc2C1	–
60%	> 57 µM	–	0.45 µM	–	–	–	–	Cc1ccc2oc(CNC(=O)C3(CC(=O)O)Cc4ccccc4C3)cc2c1	–
51%	31.3 µM	41%	1.9 µM	–	–	–	–	O=C(O)CC1(C(=O)NCc2coc3ccccc23)Cc2ccccc2C1	–
